RGS4 inh = human RGS4 inhibition; P49798; HEK293 M3R/RGS4 inducible, Fluo-4 calcium flux; hits give high values; triggered by carbachol at its EC20; B-score at 10 µM; hit rate 0.45% among 310,000; AID 463165;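 active means B-score, a plate-corrected calcium signal, over three deviations above library mean, with baseline fluorescence within five deviations of library mean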;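 further: RGS4 expression induced by doxycycline in cells with stable M3 receptor; B-score is computed from the integrated fluorescence ratio over baseline after carbachol; higher B-score means a larger calcium signal and so more RGS4 inhibition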
Target sequence (P49798 whole entry, looked up): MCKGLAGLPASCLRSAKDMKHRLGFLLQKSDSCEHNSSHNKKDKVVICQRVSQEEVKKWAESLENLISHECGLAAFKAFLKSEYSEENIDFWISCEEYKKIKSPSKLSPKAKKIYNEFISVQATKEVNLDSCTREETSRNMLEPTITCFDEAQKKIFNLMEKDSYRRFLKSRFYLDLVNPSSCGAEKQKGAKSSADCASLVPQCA
MrgX1 allo act = allosterically activates human MrgX1 receptor signaling; AID 588675; MrgX1-HEK293, Fluo-4 calcium flux, FDSS; hits give high values; Q96LB2; hit rate 0.63% among 310,000; B-score at 10 µM;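 active means plate-corrected calcium response at least 3 library SD above typical, normal starting fluorescence, not activating the receptor alone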;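 further: compound read alongside a low EC10 to EC30 dose of BAM8-22 agonist; peak minus trough fluorescence over baseline measured at the second addition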
Target sequence (Q96LB2 whole entry, looked up): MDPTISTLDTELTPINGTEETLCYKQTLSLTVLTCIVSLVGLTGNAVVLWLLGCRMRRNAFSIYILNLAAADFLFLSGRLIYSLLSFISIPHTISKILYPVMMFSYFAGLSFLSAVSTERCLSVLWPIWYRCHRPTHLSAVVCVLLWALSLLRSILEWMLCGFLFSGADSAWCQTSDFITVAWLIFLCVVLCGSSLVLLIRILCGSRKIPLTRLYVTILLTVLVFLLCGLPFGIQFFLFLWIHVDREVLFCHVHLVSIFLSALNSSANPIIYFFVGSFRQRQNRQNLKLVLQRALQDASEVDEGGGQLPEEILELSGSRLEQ
RGS4 pot = RGS4 potentiation or activation; HEK293 M3R/inducible RGS4, carbachol calcium flux Fluo4; hits give low values; B-score at 10 µM; hit rate 0.92% among 310,000; AID 463111;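 active means B-score of the integrated calcium signal more than 4 SD below the library mean, with starting fluorescence not abnormally high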;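 further: negative B-score means reduced calcium response which marks RGS4 activation or potentiation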
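Also added: carbachol at ECmax as muscarinic agonist stimulus; Assay system: HEK293 cells with stable M3R and inducible RGS4; Timing: overnight RGS4 induction, 30 min dye load 37 °C, 20 min compound RT; Measured by: Fluo4-AM (2 µM) calcium-flux fluorescence, kinetic read.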
MrgX1 antag = human MrgX1 receptor antagonism, primary screen; Q96LB2; MRGX1-HEK293 calcium flux, Fluo-4, BAM8-22 antagonism; hits give low values; B-score at 10 µM; hit rate 1.3% among 310,000;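 active means calcium-response B-score plate-corrected more than 3 library SD below zero, starting fluorescence within 5 deviations, no agonist response on first addition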;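 further: peak minus trough fluorescence over baseline after final BAM8-22 challenge near maximal dose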
MrgX1 agonist = agonists of human MrgX1 receptor | Q96LB2 | MrgX1-HEK293 cells, Fluo-4 calcium fluorescence, agonist mode; hits give high values | B-score at 10 µM | hit rate 0.44% among 310,000;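 active means calcium response B-score plate-corrected fluorescence ratio at least 3 library SD, with starting fluorescence B-score inside 5 SD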
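System: HEK293 cells stably expressing human MrgX1 receptor; Dosing: test compound in the initial addition of three; Schedule: overnight plating, then 30 min 37 °C plus 30 min room-temperature dye loading; Detection: kinetic calcium dye fluorescence, Fluo-4 NW; Controls: per-plate positive and negative controls for Z′ factor.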
* hit, by the source's call. Compounds with a hit are over-represented: about 3.5% of the library has one in this group of screens.

CC1CCN(C(=O)CSc2n[nH]c(-c3cccs3)n2)CC1 was read as RGS4 inh inactive, MrgX1 allo act inactive, RGS4 pot inactive, MrgX1 antag inactive and MrgX1 agonist inactive.
Screening O=C(Nc1ccc(Cl)cc1)c1ccc2c(=O)n3c(nc2c1)CCCCC3 returned RGS4 inh inactive, MrgX1 allo act inactive, RGS4 pot inactive, MrgX1 antag inactive and MrgX1 agonist inactive.
Screening CN(C)c1cc[n+](CC(=O)N2c3ccccc3Sc3ccccc32)cc1 returned RGS4 inh inactive, MrgX1 allo act inactive, RGS4 pot -8.1*, MrgX1 antag inactive and MrgX1 agonist inactive.
`O=C(OCn1ncc(Br)c(Br)c1=O)c1c(F)cccc1F` gave RGS4 inh 5.4*, MrgX1 allo act inactive, RGS4 pot inactive, MrgX1 antag inactive and MrgX1 agonist inactive.
COC(=O)c1cc(NC2c3ccccc3C(=O)N2Cc2ccco2)cc(C(=O)OC)c1 (configuration not stated) was read as MrgX1 allo act inactive, MrgX1 antag inactive and MrgX1 agonist inactive.
Screening CCCCCNC(=O)C1CC=CCC1C(=O)O (configuration not stated) returned RGS4 inh inactive, MrgX1 allo act inactive, RGS4 pot inactive, MrgX1 antag inactive and MrgX1 agonist inactive.
CCc1occc(=O)c1Oc1cc(NN2CCCCC2)c([N+](=O)[O-])cc1[N+](=O)[O-] was read as RGS4 inh inactive, MrgX1 allo act inactive, RGS4 pot -8.2*, MrgX1 antag inactive and MrgX1 agonist inactive.
`COc1ccc(S(=O)(=O)O/N=C2\CCCc3ccccc32)cc1` gave RGS4 inh inactive, MrgX1 allo act inactive, RGS4 pot inactive, MrgX1 antag -4.7* and MrgX1 agonist inactive.
Screening COc1ccc(CCNC(=O)c2cc(C(=O)c3cc(C)ccc3O)cn(CCc3ccc(OC)cc3)c2=O)cc1 returned RGS4 inh inactive, MrgX1 allo act inactive, RGS4 pot -8.7*, MrgX1 antag inactive and MrgX1 agonist inactive.
`CCCCCOc1ccc(Br)cc1CSC(=N)N` gave RGS4 inh inactive and RGS4 pot inactive.
For COc1ccc(Cl)cc1/C=C(\C#N)C(N)=O the results were RGS4 inh inactive, MrgX1 allo act inactive, RGS4 pot inactive, MrgX1 antag inactive and MrgX1 agonist 30*.
CC(Sc1nnc2c(n1)[nH]c1ccccc12)C(=O)N(C)C1CCCCC1 (configuration not stated) was read as RGS4 inh inactive, MrgX1 allo act inactive, RGS4 pot inactive, MrgX1 antag -7.2* and MrgX1 agonist inactive.
Screening O=C(NC(=S)NNC(=O)c1ccc(Cl)cc1Cl)c1cccnc1 returned RGS4 inh inactive, MrgX1 allo act inactive, RGS4 pot inactive, MrgX1 antag inactive and MrgX1 agonist inactive.
For O=C(CSc1nnc(CNc2ccc(F)cc2)n1Cc1ccccc1)NCc1ccccc1 the results were RGS4 inh inactive, MrgX1 allo act inactive, RGS4 pot inactive, MrgX1 antag -6.4* and MrgX1 agonist inactive.
CCOC(=O)N=S(=O)(Oc1ccc([N+](=O)[O-])cc1)c1ccc(Cl)cc1 (configuration not stated) was read as RGS4 inh inactive, MrgX1 allo act inactive, RGS4 pot inactive, MrgX1 antag inactive and MrgX1 agonist inactive.
`COc1ccc(C(=O)NC(=S)NNC(=O)c2cnccn2)cc1OC` gave RGS4 inh inactive, MrgX1 allo act inactive, RGS4 pot inactive, MrgX1 antag inactive and MrgX1 agonist inactive.
For Cc1cccc(N2CCN(C(=O)c3cn(C)c(=O)c4c3c3ccccc3n4C)CC2)c1C the results were RGS4 inh inactive, MrgX1 allo act 9.5*, RGS4 pot inactive, MrgX1 antag inactive and MrgX1 agonist inactive.
For CCN1CCc2nc(NC(=O)CC(c3ccccc3)c3ccccc3)sc2C1 the results were RGS4 inh inactive, MrgX1 allo act inactive, RGS4 pot inactive, MrgX1 antag inactive and MrgX1 agonist inactive.
Cc1cccc(NC(=O)Nc2cccc3ccccc23)c1 was read as RGS4 inh inactive, MrgX1 allo act inactive, RGS4 pot inactive, MrgX1 antag inactive and MrgX1 agonist inactive.
For Cc1noc(NS(=O)(=O)c2ccc(N/C=C\C(=O)c3cccs3)cc2)c1C the results were RGS4 inh inactive, MrgX1 allo act inactive, RGS4 pot inactive, MrgX1 antag inactive and MrgX1 agonist inactive.
For CC[C@@H](C)[C@H](NC(=O)OC(C)(C)C)c1nnc(S(=O)(=O)Cc2cc(C)ccc2C)o1 the results were RGS4 inh inactive, MrgX1 allo act 7.1*, RGS4 pot inactive, MrgX1 antag inactive and MrgX1 agonist inactive.
`c1ccc(OCCOCCN2CCN(C(c3ccccc3)c3ccccc3)CC2)cc1` gave RGS4 inh inactive, MrgX1 allo act inactive, RGS4 pot inactive, MrgX1 antag inactive and MrgX1 agonist inactive.
CC1CCc2c(sc(NC(=O)c3nc4ncccn4n3)c2C#N)C1 (configuration not stated) was read as RGS4 inh inactive, MrgX1 allo act inactive, RGS4 pot inactive, MrgX1 antag inactive and MrgX1 agonist inactive.
CN(Cc1ccccc1)C(=O)c1cc(S(=O)(=O)N2CCOCC2)cn1C was read as RGS4 inh inactive, MrgX1 allo act inactive, RGS4 pot inactive, MrgX1 antag inactive and MrgX1 agonist inactive.
Screening CCCC1=NN2C(=N)/C(=C\c3cc(C)n(Cc4ccccc4)c3C)C(=O)N=C2S1 returned RGS4 inh inactive, MrgX1 allo act inactive, RGS4 pot inactive, MrgX1 antag inactive and MrgX1 agonist inactive.
Cc1c(C(=O)O)sc2nc3n(c(=O)c12)CCCCC3 was read as RGS4 inh inactive, MrgX1 allo act inactive, RGS4 pot inactive, MrgX1 antag inactive and MrgX1 agonist inactive.
For CCN(CC)CCN1C(=O)/C(=C\c2ccc(Cl)c([N+](=O)[O-])c2)SC1=Nc1ccc(OC)cc1 the results were RGS4 inh 27*, MrgX1 allo act inactive, RGS4 pot inactive, MrgX1 antag inactive and MrgX1 agonist inactive.
`C#CCSc1nnc(-c2ccc(O)cc2)o1` gave RGS4 inh inactive, MrgX1 allo act inactive, RGS4 pot inactive, MrgX1 antag -7.6* and MrgX1 agonist inactive.
COC(=O)c1ccc(CN(C(C)=O)c2ccccc2)o1 was read as RGS4 inh inactive, MrgX1 allo act inactive, RGS4 pot -7.3*, MrgX1 antag inactive and MrgX1 agonist inactive.
For Cc1ccc(OCC(=O)Nc2ccc(N3CCN(S(C)(=O)=O)CC3)cc2)cc1 the results were RGS4 inh inactive, MrgX1 allo act inactive, RGS4 pot inactive, MrgX1 antag inactive and MrgX1 agonist inactive.

Bioassay records (PubChem)
